Measured values reported in ChEMBL document CHEMBL4145462, “Nitrogen-containing ecdysteroid derivatives vs. multi-drug resistance in cancer: Preparation and antitumor activity of oximes, oxime ethers and a lactam” (Eur J Med Chem, 2018).

Columns and labels:
[1] = Cytotoxicity against mouse L5178 cells after 48 hrs by MTT assay; assay type: functional, cell-based; conditions: L5178, 48 h
In short: (§1)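 Parental mouse lymphoma L5178 and the MDR line made by pHa MDR1/A retrovirus transfection, selected with 60 µg/L colchicine. Grown in McCoy's 5A with horse serum at 37°C, 5% CO2. 5 x 10^4 cells/well, serial compound dilutions, 48 h. MTT added to 0.5 mg/mL final for 4 h, then 10% SDS in 0.01 M HCl overnight, OD read at 540 and 630 nm. IC50 taken as median cytotoxic activity (Dm) from control lanes of checkerboard plates, n=2.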

ABCB1 (P-glycoprotein) [2] = target: T1, ABCB1 (P-glycoprotein) (Homo sapiens, UniProt P08183); assay: Inhibition of human ABCB1 expressed in mouse L5178 cells assessed as increase in rhodamine-123 accumulation at 20 uM after 10 mins by flow cytometric analysis relative to control; assay type: cell-based; conditions: mouse L5178 cells expressing human ABCB1, probe rhodamine-123
In short: (§2)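 Cells at 2 × 10^6/mL were preincubated 10 min with compound. Rhodamine 123 then added to 5.2 µM final, 20 min at 37 °C. Cells washed twice in PBS, resuspended and read by flow cytometry. Percent inhibition was scaled between MDR-cell accumulation (0%) and parental L5178 accumulation (100%). Controls: 100 nM tariquidar (positive) and 2% DMSO (negative).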

[3] = Synergistic cytotoxicity against mouse L5178 cells expressing human ABCB1 assessed as combination index at ED50 using 30:1 test compound to doxorubicin ratio after 48 hrs by MTT-based checkerboard microplate method; assay type: functional
In short: (§3)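 Checkerboard microplate combinations of compound with doxorubicin at constant molar ratios. 5 × 10^4 cells/well in McCoy's 5A, 48 h at 37°C, 5% CO2. MTT added to 0.5 mg/mL final for 4 h, SDS/HCl overnight, OD read at 540 and 630 nm. Combination indices derived per ratio for 50%, 75% and 90% growth inhibition by median-effect analysis.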

[4] = Synergistic cytotoxicity against mouse L5178 cells expressing human ABCB1 assessed as combination index at ED75 using 60:1 test compound to doxorubicin ratio after 48 hrs by MTT-based checkerboard microplate method; assay type: functional; in short: as §3
ABCB1 (P-glycoprotein) [5] = target: T1, ABCB1 (P-glycoprotein); assay: Inhibition of human ABCB1 expressed in mouse L5178 cells assessed as increase in rhodamine-123 accumulation at 2 uM after 10 mins by flow cytometric analysis relative to control; assay type: cell-based; conditions: mouse L5178 cells expressing human ABCB1, probe rhodamine-123; in short: as §2
[6] = Synergistic cytotoxicity against mouse L5178 cells expressing human ABCB1 assessed as combination index at ED90 using 15:1 test compound to doxorubicin ratio after 48 hrs by MTT-based checkerboard microplate method; assay type: functional; in short: as §3
[7] = Cytotoxicity against mouse L5178 cells expressing human ABCB1 after 48 hrs by MTT assay; assay type: functional, cell-based; conditions: L5178, 48 h; in short: as §1
[8] = Synergistic cytotoxicity against mouse L5178 cells expressing human ABCB1 assessed as combination index at ED90 using 30:1 test compound to doxorubicin ratio after 48 hrs by MTT-based checkerboard microplate method; assay type: functional; in short: as §3
[9] = Synergistic cytotoxicity against mouse L5178 cells expressing human ABCB1 assessed as combination index at ED50 using 15:1 test compound to doxorubicin ratio after 48 hrs by MTT-based checkerboard microplate method; assay type: functional; in short: as §3
[10] = Synergistic cytotoxicity against mouse L5178 cells assessed as combination index at ED50 using 600:1 test compound to doxorubicin ratio after 48 hrs by MTT-based checkerboard microplate method; assay type: functional; in short: as §3
[11] = Synergistic cytotoxicity against mouse L5178 cells assessed as combination index at ED90 using 150:1 test compound to doxorubicin ratio after 48 hrs by MTT-based checkerboard microplate method; assay type: functional; in short: as §3
[12] = Synergistic cytotoxicity against mouse L5178 cells assessed as combination index at ED90 using 600:1 test compound to doxorubicin ratio after 48 hrs by MTT-based checkerboard microplate method; assay type: functional; in short: as §3
[13] = Synergistic cytotoxicity against mouse L5178 cells assessed as combination index at ED75 using 150:1 test compound to doxorubicin ratio after 48 hrs by MTT-based checkerboard microplate method; assay type: functional; in short: as §3
[14] = Synergistic cytotoxicity against mouse L5178 cells assessed as combination index at ED75 using 300:1 test compound to doxorubicin ratio after 48 hrs by MTT-based checkerboard microplate method; assay type: functional; in short: as §3
[15] = Synergistic cytotoxicity against mouse L5178 cells expressing human ABCB1 assessed as combination index at ED75 using 30:1 test compound to doxorubicin ratio after 48 hrs by MTT-based checkerboard microplate method; assay type: functional; in short: as §3
[16] = Synergistic cytotoxicity against mouse L5178 cells assessed as combination index at ED50 using 150:1 test compound to doxorubicin ratio after 48 hrs by MTT-based checkerboard microplate method; assay type: functional; in short: as §3
[17] = Synergistic cytotoxicity against mouse L5178 cells expressing human ABCB1 assessed as combination index at ED50 using 60:1 test compound to doxorubicin ratio after 48 hrs by MTT-based checkerboard microplate method; assay type: functional; in short: as §3
[18] = Synergistic cytotoxicity against mouse L5178 cells assessed as combination index at ED90 using 300:1 test compound to doxorubicin ratio after 48 hrs by MTT-based checkerboard microplate method; assay type: functional; in short: as §3
[19] = Synergistic cytotoxicity against mouse L5178 cells assessed as combination index at ED50 using 300:1 test compound to doxorubicin ratio after 48 hrs by MTT-based checkerboard microplate method; assay type: functional; in short: as §3
[20] = Synergistic cytotoxicity against mouse L5178 cells assessed as combination index at ED75 using 600:1 test compound to doxorubicin ratio after 48 hrs by MTT-based checkerboard microplate method; assay type: functional; in short: as §3
[21] = Synergistic cytotoxicity against mouse L5178 cells expressing human ABCB1 assessed as combination index at ED90 using 60:1 test compound to doxorubicin ratio after 48 hrs by MTT-based checkerboard microplate method; assay type: functional; in short: as §3
[22] = Synergistic cytotoxicity against mouse L5178 cells expressing human ABCB1 assessed as combination index at ED75 using 15:1 test compound to doxorubicin ratio after 48 hrs by MTT-based checkerboard microplate method; assay type: functional; in short: as §3
SiHa = assay: Antiproliferative activity against human SiHa cells after 72 hrs by MTT assay; assay type: functional, cell-based
In short: (§4)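 Cells grown in MEM with 10% FCS, 1% non-essential amino acids and 1% penicillin-streptomycin. Seeded at 5000 cells/well, exposed to 0.1–30.0 µM compound for 72 h. MTT (5 mg/ml solution) was then added for 4 h, formazan dissolved in DMSO, and absorbance read at 545 nm. Cisplatin served as positive control. IC50 came from sigmoidal dose–response fits (log inhibitor vs normalized response, variable slope).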

[23] = Synergistic cytotoxicity against mouse L5178 cells assessed as combination index at ED50 using 37.5:1 test compound to doxorubicin ratio after 48 hrs by MTT-based checkerboard microplate method; assay type: functional; in short: as §3
[24] = Synergistic cytotoxicity against mouse L5178 cells assessed as combination index at ED75 using 37.5:1 test compound to doxorubicin ratio after 48 hrs by MTT-based checkerboard microplate method; assay type: functional; in short: as §3
[25] = Synergistic cytotoxicity against mouse L5178 cells assessed as combination index at ED90 using 75:1 test compound to doxorubicin ratio after 48 hrs by MTT-based checkerboard microplate method; assay type: functional; in short: as §3
[26] = Synergistic cytotoxicity against mouse L5178 cells assessed as combination index at ED50 using 75:1 test compound to doxorubicin ratio after 48 hrs by MTT-based checkerboard microplate method; assay type: functional; in short: as §3
[27] = Synergistic cytotoxicity against mouse L5178 cells assessed as combination index at ED75 using 75:1 test compound to doxorubicin ratio after 48 hrs by MTT-based checkerboard microplate method; assay type: functional; in short: as §3
[28] = Synergistic cytotoxicity against mouse L5178 cells assessed as combination index at ED90 using 37.5:1 test compound to doxorubicin ratio after 48 hrs by MTT-based checkerboard microplate method; assay type: functional; in short: as §3
HeLa = assay: Antiproliferative activity against human HeLa cells after 72 hrs by MTT assay; assay type: functional, cell-based; in short: as §4
MCF7 = assay: Antiproliferative activity against human MCF7 cells after 72 hrs by MTT assay; assay type: functional, cell-based; conditions: MCF7, 72 h; in short: as §4
MDA-MB-231 = assay: Antiproliferative activity against human MDA-MB-231 cells after 72 hrs by MTT assay; assay type: functional, cell-based; conditions: MDA-MB-231, 72 h; in short: as §4

T1 sequence (P08183 whole entry): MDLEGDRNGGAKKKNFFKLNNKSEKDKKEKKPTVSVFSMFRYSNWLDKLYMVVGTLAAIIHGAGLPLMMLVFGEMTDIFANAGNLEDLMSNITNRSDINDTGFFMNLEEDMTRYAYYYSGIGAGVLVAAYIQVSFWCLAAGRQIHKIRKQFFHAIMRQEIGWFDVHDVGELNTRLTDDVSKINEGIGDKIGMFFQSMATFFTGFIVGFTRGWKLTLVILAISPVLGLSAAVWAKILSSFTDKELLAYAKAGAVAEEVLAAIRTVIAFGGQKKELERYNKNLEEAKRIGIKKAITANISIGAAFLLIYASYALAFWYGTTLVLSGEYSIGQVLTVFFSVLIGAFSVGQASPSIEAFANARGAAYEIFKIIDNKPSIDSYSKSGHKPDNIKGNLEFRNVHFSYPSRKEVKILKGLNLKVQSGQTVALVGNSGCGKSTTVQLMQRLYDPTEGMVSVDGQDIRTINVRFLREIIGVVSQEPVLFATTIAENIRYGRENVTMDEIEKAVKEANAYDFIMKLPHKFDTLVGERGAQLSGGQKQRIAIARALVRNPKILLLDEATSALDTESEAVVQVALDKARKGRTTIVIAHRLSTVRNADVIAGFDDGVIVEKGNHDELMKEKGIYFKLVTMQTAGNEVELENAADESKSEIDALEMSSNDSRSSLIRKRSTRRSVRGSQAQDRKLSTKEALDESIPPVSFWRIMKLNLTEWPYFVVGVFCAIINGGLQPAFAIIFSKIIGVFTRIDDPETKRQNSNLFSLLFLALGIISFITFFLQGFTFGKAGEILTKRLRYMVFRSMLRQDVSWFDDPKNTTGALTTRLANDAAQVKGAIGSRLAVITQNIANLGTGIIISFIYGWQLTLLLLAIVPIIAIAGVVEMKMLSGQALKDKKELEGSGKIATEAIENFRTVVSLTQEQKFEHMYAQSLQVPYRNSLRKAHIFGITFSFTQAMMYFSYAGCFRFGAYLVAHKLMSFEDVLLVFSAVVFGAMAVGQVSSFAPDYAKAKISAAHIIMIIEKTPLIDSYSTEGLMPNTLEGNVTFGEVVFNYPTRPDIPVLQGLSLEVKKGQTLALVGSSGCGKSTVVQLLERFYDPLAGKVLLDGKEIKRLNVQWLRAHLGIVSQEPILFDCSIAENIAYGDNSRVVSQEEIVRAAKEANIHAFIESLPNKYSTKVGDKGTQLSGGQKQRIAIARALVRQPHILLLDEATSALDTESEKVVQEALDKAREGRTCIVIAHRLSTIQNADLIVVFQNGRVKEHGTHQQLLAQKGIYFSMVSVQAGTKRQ

Structure (SMILES) | IC50 [1] | inhibition at 10 min, 20 µM (ABCB1 (P-glycoprotein) [2]) | CI [3] | CI [4] | inhibition at 10 min, 2 µM (ABCB1 (P-glycoprotein) [5]) | CI [6] | IC50 [7] | CI [8] | CI [9] | CI [10] | CI [11] | CI [12] | CI [13] | CI [14] | CI [15] | CI [16] | CI [17] | CI [18] | CI [19] | CI [20] | other results
CC(C)(O)CC[C@H]1OC(C)(C)O[C@]1(C)[C@H]1CC=C2C3=C/C(=N/O)[C@@H]4C[C@H]5OC(C)(C)O[C@H]5C[C@]4(C)[C@H]3CC[C@@]21C | 34.2 µM | 81.1% | 0.32 | 0.34 | 7.15% | 0.27 | 28.4 µM | 0.2 | 0.98 | 1.01 | 0.61 | 0.91 | 0.76 | 1.17 | 0.25 | 0.98 | 0.42 | 1.25 | 1.14 | 0.94 | CI [21]: 0.28; CI [22]: 0.25
C=CCO/N=C1\C=C2[C@H](CC[C@]3(C)[C@@H]([C@@]4(C)OC(C)(C)O[C@@H]4CCC(C)(C)O)CC[C@@]23O)[C@@]2(C)C[C@@H]3OC(C)(C)O[C@@H]3C[C@@H]12 | 31.5 µM | 89.4% | 0.17 | 0.26 | 21% | 0.13 | 51.9 µM | 0.21 | 0.17 | 1.19 | 0.69 | 1.05 | 0.81 | 1.12 | 0.18 | 1.03 | 0.24 | 1.11 | 1.22 | 1.08 | IC50 (SiHa): 25.5 µM; CI [23]: 1.95; CI [24]: 1.28; CI [25]: 1.27; CI [26]: 1.35; CI [27]: 1.27; CI [28]: 0.89; IC50 (HeLa): 15.6 µM; IC50 (MCF7): 13.6 µM; IC50 (MDA-MB-231): 21.4 µM; CI [21]: 0.31; CI [22]: 0.13
CC(C)(O)CC[C@H]1OC(C)(C)O[C@]1(C)[C@H]1CC[C@@]2(O)C3=CC(=O)[C@@H]4C[C@H]5OC(C)(C)O[C@H]5C[C@]4(C)[C@H]3CC[C@]12C | 110 µM | 20.9% | – | – | 2.54% | – | 97.7 µM | – | – | – | – | – | – | – | – | – | – | – | – | – | –
COc1cccc2c1C(=O)c1c(O)c3c(c(O)c1C2=O)C[C@@](O)(C(=O)CO)C[C@@H]3O[C@H]1C[C@H](N)[C@H](O)[C@H](C)O1 [DOXORUBICIN] | 0.08 µM | – | – | – | – | – | 4.49 µM | – | – | – | – | – | – | – | – | – | – | – | – | – | –
CC(C)(O)CC[C@H]1OC(C)(C)O[C@]1(C)[C@H]1CC=C2C3=C/C(=N\O)[C@@H]4C[C@H]5OC(C)(C)O[C@H]5C[C@]4(C)[C@H]3CC[C@@]21C | 20.9 µM | 83% | 0.25 | 0.29 | 10.6% | 0.12 | 24.6 µM | 0.16 | 0.26 | 1.1 | 0.78 | 1.13 | 0.79 | 1.11 | 0.19 | 0.8 | 0.34 | 1.04 | 1.18 | 1.11 | CI [21]: 0.27; CI [22]: 0.16
